Assay results: ChEMBL document CHEMBL1149284, “Discovery of pyrano[3,4-b]indoles as potent and selective HCV NS5B polymerase inhibitors” (J Med Chem, 2004)
Active and inactive are the calls of the source. The rule behind the calls is not given here.

Tests used:
[1] = Inhibition of HCV NS5B polymerase; parameters: species or system Hepacivirus hominis
Summary of the method: (§1)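 In vitro nucleotide incorporation assay using functionally active recombinant NS5B with a hairpin-like primed RNA substrate. Controls: enzyme without compound (positive) and enzyme with basilen blue (negative). Result reported as IC50.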

DNA polymerase beta = DNA polymerase beta (Homo sapiens, UniProt P06746); experiment: Inhibition of human DNA polymerase beta
[2] = Inhibition of calf thymus polymerase alpha; parameters: species or system Bos taurus
[3] = Inhibition of HIV reverse transcriptase; parameters: species or system Human immunodeficiency virus
Vero = experiment: Cytotoxicity against Vero cells by MTS assay; assay type: cell-based; conditions: chlorocebus sabaeus
Summary of the method: (§2)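 MTS metabolic assay run on rapidly dividing and on stationary cells.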

[4] = Cytotoxicity against Huh7 cells by MTS assay; assay type: cell-based; conditions: human, huh-7; summary of the method: as §2
[5] = Inhibition of helicase; parameters: species or system Homo sapiens
[6] = Inhibition of HCV 1a NS5B polymerase; parameters: species or system Hepatitis C virus subtype 1a
Summary of the method: (§3)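 In vitro nucleotide incorporation assay using functionally active recombinant NS5B enzyme and a hairpin-like primed RNA substrate. Enzyme without compound served as the positive control, and enzyme with basilen blue dye as the negative control. IC50 values were determined.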

Hepatitis C virus [7] = experiment: Inhibition of HCV 1b NS5B polymerase; parameters: species or system Hepatitis C virus subtype 1b; summary of the method: as §1
[8] = Inhibition of HCV 3a NS5B polymerase; parameters: species or system Hepatitis C virus subtype 3a; summary of the method: as §3
Hepatitis C virus [9] = experiment: Reduction of viral RNA in Huh7 cells containing HCV sub-genomic replicon after 3 days; assay type: functional, organism-based, Hepacivirus hominis; conditions: Huh-7, 72 h
Homo sapiens = organism: Homo sapiens; experiment: Inhibition of human mitochondrial DNA polymerase gamma up to 80 uM
Hepatitis C virus [10] = experiment: Reduction of viral protein in Huh7 cells containing HCV sub-genomic replicon after 3 days; assay type: functional, organism-based; conditions: Hepacivirus hominis; Huh-7

| Compound | IC50 [1] | Activity [4] | also measured |
| --- | --- | --- | --- |
| CCC[C@@]1(CC(=O)O)OCCc2c1[nH]c1c(Cl)ccc(Cl)c21 | 1100 nM | 49 µM |  |
| CCCC1(CC(=O)O)OCCc2c1[nH]c1c(F)ccc(C#N)c21 (centres undefined) | 1000 nM |  |  |
| CCCC1(CC(=O)O)OCCc2c1[nH]c1c(C)ccc(C#N)c21 (single isomer, unassigned) | 2400 nM | > 50 µM |  |
| CCC[C@@]1(CC(=O)O)OCCc2c1[nH]c1c(C)cc(F)c(C#N)c21 | 630 nM | > 50 µM |  |
| CCCC1(CC(=O)OCC)OCCc2c1[nH]c1c(C)ccc(C#N)c21 (centres undefined) | > 30000 nM |  |  |
| CCC[C@]1(CC(=O)O)OCCc2c1[nH]c1c(C)ccc(C#N)c21 | 330 nM |  | IC50 [6]: 300 nM; IC50 (Hepatitis C virus [7]): 300 nM; IC50 [8]: 300 nM; EC50 (Hepatitis C virus [9]): 4.8 µM; Activity (Homo sapiens): inactive; Activity (Hepatitis C virus [10]): Dose-dependent effect |
| CCC[C@]1(CC(=O)O)OCCc2c1[nH]c1c(C)cc(F)c(C#N)c21 | 80 nM | > 50 µM |  |
| CCCC1(CC(=O)O)OCCc2c1[nH]c1c(C)ccc(C#N)c21 (centres undefined) | 570 nM |  |  |
| CCC[C@]1(CC(=O)O)OCCc2c1[nH]c1c(F)ccc(C#N)c21 | 440 nM | > 50 µM |  |
| CCCC1(CC(=O)O)OCCc2c1[nH]c1cccc(Cl)c21 (centres undefined) | 6000 nM |  |  |
| CCCC1(CC(=O)O)OCCc2c1[nH]c1c(C)cc(F)c(C#N)c21 (centres undefined) | 120 nM |  |  |
| CCC[C@@]1(CC(=O)O)OCCc2c1[nH]c1c(F)ccc(C#N)c21 | 5200 nM | > 50 µM |  |

Now from value to compound, other results behind:

| IC50 [1] | Compound | Activity [4] | also measured |
| --- | --- | --- | --- |
| 3000 nM | CCCC1(CC(=O)O)OCCc2c1[nH]c1c(Cl)ccc(CC)c21 (centres undefined) | Not Active | IC50 (DNA polymerase beta): > 100 µM; IC50 [2]: > 100 µM; IC50 [3]: > 100 µM; Activity (Vero): Not Active; IC50 [5]: > 75 µM |
| 2000 nM | CCC[C@]1(CC(=O)O)OCCc2c1[nH]c1c(Cl)ccc(CC)c21 | > 50 µM |  |
| 270 nM | CCCC1(CC(=O)O)OCCc2c1[nH]c1c(Cl)ccc(Cl)c21 (centres undefined) |  |  |
| > 30000 nM | CCc1ccc(Cl)c2[nH]c3c(c12)CCOC3(CC)CC(=O)O (centres undefined) |  |  |
| > 15000 nM | CCC[C@@]1(CC(=O)O)OCCc2c1[nH]c1c(Cl)ccc(CC)c21 | > 50 µM |  |
| 60 nM | CCC[C@]1(CC(=O)O)OCCc2c1[nH]c1c(Cl)ccc(Cl)c21 | 33 µM |  |
